Data published in ChEMBL document CHEMBL1134272, “Enantiomeric synthesis of D- and L-cyclopentenyl nucleosides and their antiviral activity against HIV and West Nile virus” (J Med Chem, 2001).

Key:
CCRF-CEM = assay: In vitro cytotoxicity in CEM cells.; type: functional, cell-based; conditions: Homo sapiens
[1] = In vitro cytotoxicity in PBM cells.; type: functional, cell-based; conditions: Homo sapiens, PBMC
[2] = system: Human immunodeficiency virus 1; assay: In vitro antiviral activity against HIV-1 in human PBM cells.; type: functional, organism-based; conditions: Human immunodeficiency virus 1, PBMC
West Nile virus = assay: In vitro antiviral activity against West Nile Virus.; type: functional, organism-based
In short: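 Lightly confluent Vero cells in 96-well plates received serial compound dilutions and then 5 CCID50 of the WNV New York isolate, with test samples in triplicate. Cells were scored visually for cytopathic effect 6 days after virus exposure. Neutral red uptake (2-3 h, 37 °C; absorbance 540 and 405 nm) was used to verify the scoring. EC50 was obtained by regression on mean ratings or on percent-of-control absorbance.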

Vero = assay: In vitro cytotoxicity in vero cells.; type: functional, cell-based; conditions: Chlorocebus sabaeus
In short: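 Uninfected Vero cells were treated with serial compound dilutions, with toxicity controls in duplicate at each concentration, and were scored visually 6 days later. Scoring was confirmed by neutral red uptake (2-3 h, 37 °C; absorbance 540 and 405 nm) expressed as percent of control. IC50 was obtained by regression analysis.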

[3] = system: Human immunodeficiency virus 1; assay: The compound was evaluated for the antiviral activity against HIV-1 in human PBM cells; type: functional, organism-based

SMILES: O=c1ccn([C@@H]2C=C(CO)[C@@H](O)[C@H]2O)c(=O)[nH]1
- IC50 (CCRF-CEM): > 100 µM
- IC50 [1]: > 100 µM
- EC50 [2]: > 100 µM
- EC50 (West Nile virus): > 200 µM
- IC50 (Vero): > 100 µM

SMILES: Nc1ccn([C@H]2C=C(CO)[C@H](O)[C@@H]2O)c(=O)n1
- IC50 (CCRF-CEM): > 100 µM
- IC50 [1]: > 100 µM
- EC50 [2]: 58.9 µM
- EC50 (West Nile virus): > 200 µM
- IC50 (Vero): > 100 µM

SMILES: Nc1nc(O)c2ncn([C@@H]3C=C(CO)[C@@H](O)[C@H]3O)c2n1
- IC50 (CCRF-CEM): > 100 µM
- IC50 [1]: > 100 µM
- EC50 [2]: > 100 µM
- EC50 (West Nile virus): > 200 µM
- IC50 (Vero): > 100 µM

SMILES: OCC1=C[C@H](n2cnc3c(O)ncnc32)[C@@H](O)[C@H]1O
- IC50 (CCRF-CEM): > 100 µM
- IC50 [1]: > 100 µM
- EC50 [2]: > 100 µM
- EC50 (West Nile virus): > 200 µM
- IC50 (Vero): > 100 µM

SMILES: Nc1nc(=O)n([C@@H]2C=C(CO)[C@@H](O)[C@H]2O)cc1F
- IC50 (CCRF-CEM): 51.8 µM
- IC50 ([3]; Human immunodeficiency virus 1, PBMC): 5.34 µM
- IC50 ([3]; pbm): 5.34 µM
- IC50 [1]: 73.7 µM
- EC50 [2]: 5.34 µM
- EC50 (West Nile virus): 15 µM
- IC50 (Vero): 27.4 µM

SMILES: O=c1[nH]c(=O)n([C@@H]2C=C(CO)[C@@H](O)[C@H]2O)cc1F
- IC50 (CCRF-CEM): > 100 µM
- IC50 [1]: > 100 µM
- EC50 [2]: 93.1 µM
- EC50 (West Nile virus): > 200 µM
- IC50 (Vero): > 100 µM

SMILES: Nc1ncnc2c1ncn2[C@H]1C=C(CO)[C@H](O)[C@@H]1O
- IC50 (CCRF-CEM): > 100 µM
- IC50 [1]: > 100 µM
- EC50 [2]: > 100 µM
- EC50 (West Nile virus): > 200 µM
- IC50 (Vero): > 100 µM

SMILES: Cc1cn([C@@H]2C=C(CO)[C@@H](O)[C@H]2O)c(=O)[nH]c1=O
- IC50 (CCRF-CEM): > 100 µM
- IC50 [1]: > 100 µM
- EC50 [2]: > 100 µM
- EC50 (West Nile virus): > 200 µM
- IC50 (Vero): > 100 µM

SMILES: Nc1nc(O)c2ncn([C@H]3C=C(CO)[C@H](O)[C@@H]3O)c2n1
- IC50 (CCRF-CEM): > 100 µM
- IC50 [1]: > 100 µM
- EC50 [2]: > 100 µM
- EC50 (West Nile virus): > 200 µM
- IC50 (Vero): > 100 µM

SMILES: Cc1cn([C@H]2C=C(CO)[C@H](O)[C@@H]2O)c(=O)[nH]c1=O
- IC50 (CCRF-CEM): > 100 µM
- IC50 [1]: > 100 µM
- EC50 [2]: > 100 µM
- EC50 (West Nile virus): > 200 µM
- IC50 (Vero): > 100 µM

SMILES: O=c1[nH]c(=O)n([C@H]2C=C(CO)[C@H](O)[C@@H]2O)cc1F
- IC50 (CCRF-CEM): > 100 µM
- IC50 [1]: > 100 µM
- EC50 [2]: > 100 µM
- EC50 (West Nile virus): > 200 µM
- IC50 (Vero): > 100 µM

SMILES: Nc1nc(=O)n([C@H]2C=C(CO)[C@H](O)[C@@H]2O)cc1F
- IC50 (CCRF-CEM): > 100 µM
- IC50 [1]: > 100 µM
- EC50 [2]: > 100 µM
- EC50 (West Nile virus): > 200 µM
- IC50 (Vero): > 100 µM

SMILES: O=c1ccn([C@H]2C=C(CO)[C@H](O)[C@@H]2O)c(=O)[nH]1
- IC50 (CCRF-CEM): > 100 µM
- IC50 [1]: > 100 µM
- EC50 [2]: > 100 µM
- EC50 (West Nile virus): > 200 µM
- IC50 (Vero): > 100 µM

SMILES: OCC1=C[C@@H](n2cnc3c(O)ncnc32)[C@H](O)[C@@H]1O
- IC50 (CCRF-CEM): > 100 µM
- IC50 [1]: > 100 µM
- EC50 [2]: > 100 µM
- EC50 (West Nile virus): > 200 µM
- IC50 (Vero): > 100 µM

SMILES: Nc1ccn([C@@H]2C=C(CO)[C@@H](O)[C@H]2O)c(=O)n1
- IC50 (CCRF-CEM): 0.08 µM
- IC50 [1]: 6.5 µM
- EC50 [2]: 0.06 µM
- EC50 (West Nile virus): 0.2 µM
- IC50 (Vero): 1.95 µM

SMILES: O=c1cnn([C@@H]2O[C@H](CO)[C@@H](O)[C@H]2O)c(=O)[nH]1 [6-AZAURIDINE]
- EC50 (West Nile virus): 1.2 µM
- IC50 (Vero): > 100 µM

SMILES: Nc1ncnc2c1ncn2[C@@H]1C=C(CO)[C@@H](O)[C@H]1O [NEOPLANOCIN A]
- IC50 (CCRF-CEM): 1.2 µM
- IC50 [1]: 44.6 µM
- EC50 [2]: 0.1 µM
- EC50 (West Nile virus): > 51 µM
- IC50 (Vero): 3.5 µM

SMILES: Cc1cn([C@H]2C[C@H](N=[N+]=[N-])[C@@H](CO)O2)c(=O)[nH]c1=O [ZIDOVUDINE]
- IC50 [1]: > 100 µM
- EC50 [2]: 0.004 µM
